Results from ChEMBL document CHEMBL3588770, “Novel spirohydantoin derivative as a potent multireceptor-active antipsychotic and antidepressant agent” (Bioorg Med Chem, 2015).

How the values were obtained:
[1] = target: Histamine H1 receptor (Homo sapiens) (UniProt P35367); experiment: Antagonist activity at human recombinant H1 receptor expressed in HEK-293 cells assessed as inhibition of histamine-induced intracellular Ca2+ release at 1 uM by fluorimetry; format: functional, cell-based; conditions: HEK293
Chain of Histamine H1 receptor (Homo sapiens) (P35367 whole entry): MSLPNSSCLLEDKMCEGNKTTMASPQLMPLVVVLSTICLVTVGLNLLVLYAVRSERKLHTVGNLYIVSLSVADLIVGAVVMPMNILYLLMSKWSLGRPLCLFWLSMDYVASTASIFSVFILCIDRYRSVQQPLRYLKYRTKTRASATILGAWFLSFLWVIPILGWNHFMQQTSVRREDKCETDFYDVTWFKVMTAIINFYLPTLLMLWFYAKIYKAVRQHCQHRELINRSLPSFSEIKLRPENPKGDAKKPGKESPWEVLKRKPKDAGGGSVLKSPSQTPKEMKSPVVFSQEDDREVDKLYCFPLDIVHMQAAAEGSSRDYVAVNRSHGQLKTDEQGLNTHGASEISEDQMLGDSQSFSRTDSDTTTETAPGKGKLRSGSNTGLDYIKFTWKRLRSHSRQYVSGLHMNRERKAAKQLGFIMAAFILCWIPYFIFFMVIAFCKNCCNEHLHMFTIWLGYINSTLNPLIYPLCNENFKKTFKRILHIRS
Outline: (§1)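 Functional assays run by a contract lab on CHO or HEK-293 cells stably expressing the human receptor. Read-out was intracellular cAMP, IP1 or Ca2+ release. A single test concentration of 1.0E-06 was used, in duplicate. Data are mean % of the control response.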

[2] = target: Histamine H1 receptor (Homo sapiens) (UniProt P35367); experiment: Displacement of [3H]-pyrilamine from human cloned H1 receptor expressed in HEK293 cells at 1 uM by scintillation counting analysis; format: cell-based
Outline: (§2)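 Extended binding screen run by a contract lab. Receptors were cloned human: 5-HT1A, 5-HT2A, 5-HT2C and H1 in HEK-293 cells; D1, α1, α2C and M3 in CHO cells; 5-HT6/7 and D2/3/4 in CHO cells. Radioligand displacement was done at a single 1.0E-06 concentration in duplicate. Results are mean % inhibition of control specific binding.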

[3] = target: 5-hydroxytryptamine receptor 7 (Homo sapiens) (UniProt P34969); experiment: Agonist activity at human recombinant 5HT7 receptor expressed in CHO cells assessed as intracellular cAMP release at 1 uM by HTRF assay; format: functional, cell-based; outline: as §1
Chain of 5-hydroxytryptamine receptor 7 (Homo sapiens) (P34969 whole entry): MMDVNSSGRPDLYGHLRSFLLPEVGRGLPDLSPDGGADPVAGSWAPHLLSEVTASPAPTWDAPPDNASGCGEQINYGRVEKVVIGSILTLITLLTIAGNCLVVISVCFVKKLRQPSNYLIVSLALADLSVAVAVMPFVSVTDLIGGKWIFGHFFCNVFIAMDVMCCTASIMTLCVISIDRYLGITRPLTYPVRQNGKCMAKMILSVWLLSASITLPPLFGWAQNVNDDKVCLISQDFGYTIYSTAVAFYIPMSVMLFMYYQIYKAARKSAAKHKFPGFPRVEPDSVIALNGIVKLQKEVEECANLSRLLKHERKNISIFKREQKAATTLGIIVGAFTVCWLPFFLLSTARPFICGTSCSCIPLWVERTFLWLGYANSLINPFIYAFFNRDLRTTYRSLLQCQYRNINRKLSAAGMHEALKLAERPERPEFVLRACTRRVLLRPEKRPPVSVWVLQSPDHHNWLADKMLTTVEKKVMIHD

[4] = target: 5-hydroxytryptamine receptor 7 (Homo sapiens) (UniProt P34969); experiment: Antagonist activity at human recombinant 5HT7 receptor expressed in CHO cells assessed as inhibition of serotonin-induced intracellular cAMP release at 1 uM by HTRF assay; format: functional, cell-based; outline: as §1
[5] = target: T1, Adrenergic receptor alpha-1 (Homo sapiens) (UniProt P35348+P25100+P35368); experiment: Agonist activity at human recombinant alpha1 adrenoceptor expressed in CHO cells at 1 uM; format: cell-based; outline: as §1
[6] = target: T2, D(4) dopamine receptor (Homo sapiens) (UniProt P21917); experiment: Antagonist activity at human recombinant D4 receptor expressed in CHO cells assessed as inhibition of dopamine-induced intracellular cAMP release at 1 uM by HTRF method; format: functional, cell-based; outline: as §1
T2 sequence (whole entry): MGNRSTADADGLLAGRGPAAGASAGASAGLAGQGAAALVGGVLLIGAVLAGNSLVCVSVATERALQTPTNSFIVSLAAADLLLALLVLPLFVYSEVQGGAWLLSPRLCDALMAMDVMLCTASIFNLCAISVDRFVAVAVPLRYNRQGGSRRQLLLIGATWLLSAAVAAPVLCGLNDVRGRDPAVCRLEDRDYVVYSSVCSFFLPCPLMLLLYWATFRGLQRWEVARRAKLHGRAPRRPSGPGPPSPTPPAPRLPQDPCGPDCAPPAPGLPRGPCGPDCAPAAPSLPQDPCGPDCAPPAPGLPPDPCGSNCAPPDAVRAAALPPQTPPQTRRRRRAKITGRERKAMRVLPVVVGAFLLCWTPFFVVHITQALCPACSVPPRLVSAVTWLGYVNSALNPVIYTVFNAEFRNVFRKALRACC

[7] = target: 5-hydroxytryptamine receptor 2A (Homo sapiens) (UniProt P28223); experiment: Antagonist activity at human recombinant 5HT2A receptor expressed in HEK293 cells assessed as inhibition of serotonin-induced intracellular IP1 release at 1 uM by HTRF assay; format: functional, cell-based; outline: as §1
Chain of 5-hydroxytryptamine receptor 2A (Homo sapiens) (P28223 whole entry): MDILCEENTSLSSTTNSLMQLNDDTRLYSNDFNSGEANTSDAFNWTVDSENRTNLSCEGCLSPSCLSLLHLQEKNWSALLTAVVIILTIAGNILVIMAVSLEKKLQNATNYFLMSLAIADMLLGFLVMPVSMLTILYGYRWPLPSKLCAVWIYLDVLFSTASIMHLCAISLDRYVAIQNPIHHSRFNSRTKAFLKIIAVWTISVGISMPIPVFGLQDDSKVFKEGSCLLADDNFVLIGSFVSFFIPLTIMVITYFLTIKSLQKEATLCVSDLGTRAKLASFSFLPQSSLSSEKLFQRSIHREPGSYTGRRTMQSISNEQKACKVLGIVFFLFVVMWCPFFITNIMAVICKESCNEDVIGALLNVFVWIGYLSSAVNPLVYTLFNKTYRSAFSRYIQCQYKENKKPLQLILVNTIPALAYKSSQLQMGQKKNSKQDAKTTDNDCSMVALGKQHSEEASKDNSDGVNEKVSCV

[8] = target: T1, Adrenergic receptor alpha-1 (Homo sapiens); experiment: Displacement of [3H]prazosin from human alpha1-adrenergic receptor expressed in CHO cells at 1 uM by scintillation counting analysis; format: cell-based; outline: as §2
[9] = target: 5-hydroxytryptamine receptor 6 (Homo sapiens) (UniProt P50406); experiment: Displacement of [3H]LSD from human 5HT6 receptor expressed in CHO cells at 1 uM by scintillation counting analysis; format: cell-based; outline: as §2
Chain of 5-hydroxytryptamine receptor 6 (Homo sapiens) (P50406 whole entry): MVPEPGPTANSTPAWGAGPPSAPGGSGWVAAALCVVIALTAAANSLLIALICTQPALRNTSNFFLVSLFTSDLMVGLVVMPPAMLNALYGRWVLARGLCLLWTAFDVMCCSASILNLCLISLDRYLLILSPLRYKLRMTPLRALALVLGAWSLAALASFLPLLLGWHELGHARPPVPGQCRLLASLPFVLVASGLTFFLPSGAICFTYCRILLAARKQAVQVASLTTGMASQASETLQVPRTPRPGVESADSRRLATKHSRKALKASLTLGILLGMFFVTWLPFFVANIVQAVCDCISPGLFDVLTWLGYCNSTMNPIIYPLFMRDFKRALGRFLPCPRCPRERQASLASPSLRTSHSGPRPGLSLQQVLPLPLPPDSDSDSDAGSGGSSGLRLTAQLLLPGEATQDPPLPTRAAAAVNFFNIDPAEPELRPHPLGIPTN

[10] = target: 5-hydroxytryptamine receptor 2A (Rattus norvegicus, UniProt P14842); experiment: Displacement of [3H]ketanserin from 5-HT2A receptor in rat cortical membrane by liquid scintillation analysis; format: cell membranes
Chain of 5-hydroxytryptamine receptor 2A (P14842 whole entry): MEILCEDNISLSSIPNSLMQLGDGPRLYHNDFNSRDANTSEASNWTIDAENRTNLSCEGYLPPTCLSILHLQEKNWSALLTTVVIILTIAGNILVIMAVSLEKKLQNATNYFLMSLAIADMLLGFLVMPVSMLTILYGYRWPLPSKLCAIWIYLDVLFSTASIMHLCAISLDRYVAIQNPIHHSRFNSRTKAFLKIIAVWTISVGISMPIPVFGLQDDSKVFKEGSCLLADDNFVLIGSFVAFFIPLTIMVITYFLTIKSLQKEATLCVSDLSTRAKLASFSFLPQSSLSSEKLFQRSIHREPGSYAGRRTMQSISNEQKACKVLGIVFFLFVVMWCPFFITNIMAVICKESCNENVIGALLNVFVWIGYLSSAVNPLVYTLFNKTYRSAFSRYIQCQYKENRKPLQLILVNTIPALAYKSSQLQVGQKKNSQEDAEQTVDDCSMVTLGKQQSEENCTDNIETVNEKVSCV
Outline: (§3)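 Native rat membranes were used: hippocampus with [3H]-8-OH-DPAT (170 Ci/mmol) and 5-HT for non-specific binding; cortex with [3H]-ketanserin (88.0 Ci/mmol) and methysergide; hypothalamus with [3H]-5-CT (34.5 Ci/mmol) and 5-HT. Compounds were tested in triplicate at 7–8 concentrations (10⁻¹¹–10⁻⁴ M). Read-out was liquid scintillation counting. Ki came from nonlinear regression with Cheng-Prusoff, as the mean of at least two experiments.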

[11] = target: T3, Alpha-2C adrenergic receptor (Homo sapiens) (UniProt P18825); experiment: Antagonist activity at human recombinant alpha2C adrenoceptor expressed in CHO cells assessed as inhibition of epinephrine-induced intracellular cAMP release at 1 uM by HTRF assay; format: functional, cell-based; outline: as §1
T3 sequence (whole entry): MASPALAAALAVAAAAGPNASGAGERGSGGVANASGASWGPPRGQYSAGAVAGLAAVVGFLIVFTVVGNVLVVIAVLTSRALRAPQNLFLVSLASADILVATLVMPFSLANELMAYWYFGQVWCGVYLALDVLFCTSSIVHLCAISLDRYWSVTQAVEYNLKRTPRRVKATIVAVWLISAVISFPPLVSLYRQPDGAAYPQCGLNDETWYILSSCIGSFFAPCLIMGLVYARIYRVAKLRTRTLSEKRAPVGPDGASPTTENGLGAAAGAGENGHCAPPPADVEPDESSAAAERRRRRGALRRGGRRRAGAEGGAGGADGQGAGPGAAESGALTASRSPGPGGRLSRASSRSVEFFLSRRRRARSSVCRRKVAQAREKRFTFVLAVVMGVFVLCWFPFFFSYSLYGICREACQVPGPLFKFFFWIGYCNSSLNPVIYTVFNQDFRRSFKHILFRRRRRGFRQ

[12] = target: D(3) dopamine receptor (Homo sapiens) (UniProt P35462); experiment: Agonist activity at human recombinant D3 receptor expressed in CHO cells assessed as intracellular cAMP release at 1 uM by HTRF method; format: functional, cell-based; outline: as §1
Chain of D(3) dopamine receptor (Homo sapiens) (P35462 whole entry): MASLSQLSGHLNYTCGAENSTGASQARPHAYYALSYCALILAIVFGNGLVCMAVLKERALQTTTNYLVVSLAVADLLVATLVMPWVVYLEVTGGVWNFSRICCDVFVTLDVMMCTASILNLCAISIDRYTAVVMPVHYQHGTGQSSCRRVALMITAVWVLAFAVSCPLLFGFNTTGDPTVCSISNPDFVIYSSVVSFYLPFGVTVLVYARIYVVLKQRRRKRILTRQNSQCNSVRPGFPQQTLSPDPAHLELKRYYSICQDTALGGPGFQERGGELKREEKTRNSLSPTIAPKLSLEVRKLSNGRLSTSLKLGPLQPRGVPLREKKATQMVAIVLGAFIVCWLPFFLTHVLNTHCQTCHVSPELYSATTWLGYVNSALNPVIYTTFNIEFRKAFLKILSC

[13] = target: Muscarinic acetylcholine receptor M3 (Homo sapiens) (UniProt P20309); experiment: Displacement of [3H]-4-DAMP from human muscarinic M3 receptor expressed in CHO cells at 1 uM by scintillation counting analysis; format: cell-based; outline: as §2
Chain of Muscarinic acetylcholine receptor M3 (Homo sapiens) (P20309 whole entry, looked up): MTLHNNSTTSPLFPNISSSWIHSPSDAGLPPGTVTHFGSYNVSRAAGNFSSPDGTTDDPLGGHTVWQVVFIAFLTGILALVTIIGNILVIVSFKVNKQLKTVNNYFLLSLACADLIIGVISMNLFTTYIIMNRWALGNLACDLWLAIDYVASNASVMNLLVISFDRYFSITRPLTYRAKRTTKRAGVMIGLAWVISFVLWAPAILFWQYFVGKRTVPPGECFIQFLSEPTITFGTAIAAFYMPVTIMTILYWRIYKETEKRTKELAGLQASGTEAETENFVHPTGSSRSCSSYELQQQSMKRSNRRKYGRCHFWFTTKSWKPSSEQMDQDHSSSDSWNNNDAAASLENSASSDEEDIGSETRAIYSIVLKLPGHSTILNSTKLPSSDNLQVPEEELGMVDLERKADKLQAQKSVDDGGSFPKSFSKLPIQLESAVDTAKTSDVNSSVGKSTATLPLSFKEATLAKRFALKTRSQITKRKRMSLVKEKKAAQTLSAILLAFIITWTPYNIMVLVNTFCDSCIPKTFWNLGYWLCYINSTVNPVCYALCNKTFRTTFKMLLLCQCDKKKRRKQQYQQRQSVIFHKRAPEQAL

[14] = target: T2, D(4) dopamine receptor (Homo sapiens); experiment: Agonist activity at human recombinant D4 receptor expressed in CHO cells assessed as intracellular cAMP release at 1 uM by HTRF method; format: functional, cell-based; outline: as §1
[15] = target: T4, 5-hydroxytryptamine receptor 1A (Rattus norvegicus, UniProt P19327); experiment: Displacement of [3H]-8-OH-DPAT from 5-HT1A receptor in rat hippocampal membrane by liquid scintillation analysis; format: cell membranes, Hippocampus; outline: as §3
T4 sequence (P19327 whole entry): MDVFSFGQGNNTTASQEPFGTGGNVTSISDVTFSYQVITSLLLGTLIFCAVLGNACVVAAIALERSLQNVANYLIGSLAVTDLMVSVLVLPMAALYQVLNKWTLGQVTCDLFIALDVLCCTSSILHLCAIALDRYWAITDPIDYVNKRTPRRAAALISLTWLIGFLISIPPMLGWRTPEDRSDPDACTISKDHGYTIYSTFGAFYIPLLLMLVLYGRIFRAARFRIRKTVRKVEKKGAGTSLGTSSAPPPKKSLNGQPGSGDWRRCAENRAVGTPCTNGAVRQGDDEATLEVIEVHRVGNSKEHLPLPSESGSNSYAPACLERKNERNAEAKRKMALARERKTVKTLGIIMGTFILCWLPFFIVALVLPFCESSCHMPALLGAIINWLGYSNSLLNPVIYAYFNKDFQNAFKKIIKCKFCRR

| Structure (SMILES) | inhibition [1] | inhibition [2] | Activity [3] | inhibition [4] | Activity [5] | inhibition [6] | inhibition [7] | inhibition [8] | inhibition [9] | Ki [10] | inhibition [11] | Activity [12] | inhibition [13] | Activity [14] | Ki [15] |
| --- | --- | --- | --- | --- | --- | --- | --- | --- | --- | --- | --- | --- | --- | --- | --- |
| COc1ccccc1N1CCN(CCCCN2C(=O)NC3(CCc4ccccc43)C2=O)CC1 (configuration not stated) | 58% | 94% | 6% | 28% | 2% | 75% | 18% | 98% | 3% | 98 nM | 69% | 20% | 5% | 27% | 2.6 nM |
| O=C1NC2(CCc3ccccc32)C(=O)N1CCCCN1CCN(c2cccc(Cl)c2)CC1 (configuration not stated) |  | 101% |  |  |  |  |  | 96% | 23% | 21 nM |  |  | 5% |  | 12 nM |
| COc1ccccc1N1CCN(CCCCN2C(=O)NC3(CCCc4ccccc43)C2=O)CC1 (configuration not stated) | 63% | 99% | 6% | 43% | 1% | 84% | 27% | 99% | 29% | 59 nM | 79% | 18% | -6% | 15% | 2.2 nM |
| O=C1NC2(CCCc3ccccc32)C(=O)N1CCCCN1CCN(c2cccc(Cl)c2)CC1 (configuration not stated) |  | 102% |  |  |  |  |  | 94% | 37% | 27 nM |  |  | 3% |  | 15 nM |
